Each block holds one compound with its values, some of them ahead of it.
Columns and labels:
vWF [1] = details: cited from earlier work
vWF [2] = assay: vWF reductase activity: collagen binding activity / vWF antigen ratio in vitro; format: biochemical, human
In short: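 Plasma from a TTP patient (plasmapheresis; centrifuged 2,000 g, 20 min, 4°C) was used at 10 μl with 90 μl Hepes-buffered saline containing 1 mM CaCl2. The buffer held purified human platelet TSP-1 (0.001–100 μg/ml; purified in 0.1 or 2 mM CaCl2 buffers, quantified by A280) or HMEC-1 conditioned medium. Incubation was 1 or 24 h at 37°C. Aliquots were diluted 10-fold and assayed for collagen binding and vWF antigen, giving a ratio. Triplicates, mean and SD.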

vWF [3] = assay: Formation of new thiols in vWF; format: biochemical, human
vWF [4] = assay: Binding of TSP-1 to vWF; design: species or system human
In short: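 vWF (5 μg/ml in 0.1 M NaHCO3, pH 8.3) adsorbed to wells overnight at 4°C, then blocked with 2% BSA in HBS (90 min, 37°C). Control wells were BSA-blocked only, with 10 μg/ml TSP-1. TSP-1 (0–10 μg/ml) in Hepes/NaCl/1 mM CaCl2/1 mM MgCl2, pH 7.4, with 0, 5 or 20 mM NEM, 30 min RT with shaking. Wells washed with 1 M NaCl buffer. Detection: anti-TSP-1 mAb HB8432 (10 μg/ml), then peroxidase anti-mouse (1:1,000). Triplicates, mean and SD.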

[5] = cited from earlier work
activated platelets = details: cited from earlier work
collagen = details: cited from earlier work
[6] = Plasma concentration of human TSP-1 in mice after injection; format: in vivo; details: Balb c mice, 1 mg/kg i.p., 24 h after injection, TSP-1 ELISA
In short: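 Balb c mice (7–9 wk; 2 male, 2 female per group) received purified human platelet TSP-1 at 1 mg/kg as a 0.1 ml i.p. injection. EDTA blood was taken by cardiac puncture 24 h later. Human TSP-1 was measured by sandwich ELISA: HB8432 capture (5 μg/ml, pH 9.6, overnight at 4°C), BSA block, diluted plasma 30 min RT, biotin-HB8432 (5 μg/ml), then StreptABComplex/HRP (1:100). Standards were TSP-1-depleted plasma spiked with platelet TSP-1; the assay was linear over 1–100 ng/ml.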

vWF [7] = format: biochemical, human
plasma vWF = assay: Reduction in average multimer size of plasma vWF in mice; format: in vivo; details: Balb c mice, 1 mg/kg i.p., 24 h, P < 0.05
In short: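 Balb c mice aged 7–9 wk, n = 4 per group with 2 male and 2 female each, were given buffer vehicle or purified human platelet TSP-1 at 1 mg/kg as a 0.1 ml i.p. injection. After 24 h, EDTA plasma was collected by cardiac puncture. Plasma was assayed in triplicate for vWF collagen binding activity and vWF antigen, using anti-rat vWF polyclonal antibodies. Multimer size was expressed as the collagen binding/antigen ratio.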

platelet aggregation = details: high fluid shear; cited from earlier work

Compound: O=C(O)CN(CCN(CC(=O)O)CC(=O)O)CC(=O)O [EDTA, reference compound]
effect of EDTA on vWF reductase activity in endothelial cell–conditioned medium (vWF [1]): inhibited | effect of EDTA (chelation of Ca2+) on vWF reductase activity of TSP-1 (vWF [2]; not shown): ablated the vWF reductase activity of TSP-1 | effect of EDTA on TSP-1–facilitated formation of free thiols in vWF (vWF [3]; not shown): ablated TSP-1–facilitated formation of free thiols in vWF

Compound: CCN1C(=O)C=CC1=O [NEM, N-ethylmaleimide, reference compound]
TSP-1/vWF complex formation vs NEM concentration (vWF [4]; NEM 0, 5, 20 mM, 30 min, room temperature): Complex formation increased with increasing NEM concentration

Compound: large vWF multimers: large multimers of von Willebrand factor
ristocetin cofactor activity per unit antigen vs small multimers [5]: considerably higher | affinity for activated platelets vs monomeric fragments (activated platelets): ~100 fold | affinity for activated platelets vs small multimers (activated platelets): up to 10 fold

Compound: multimeric vWF: multimeric von Willebrand factor
collagen binding affinity vs monomeric vWF fragments (collagen): ~100 fold

binding of TSP-1 to wells not coated with vWF (vWF [4]; 10 μg/ml TSP-1, BSA-blocked wells): no binding | dependence of TSP-1–mediated reduction in vWF multimer size (vWF [2]; TTP1 plasma, TSP-1 0.001 to 100 μg/ml, 1 or 24 h, 37°C): concentration and time dependent | optimal TSP-1 concentration for reduction of vWF in 1 h (vWF [2]; purified TSP-1, ∼1 μg/ml plasma vWF, 1 h): ~0.1 µg/mL | optimal TSP-1 concentration for reduction of vWF in 24 h (vWF [2]; purified TSP-1, ∼1 μg/ml plasma vWF, 24 h): ~0.01 µg/mL
Compound: thrombospondin-1 [TSP-1]
vWF reducing activity of three different preparations of platelet TSP-1 (vWF [2]; not shown): had the same vWF reducing activity | concentration of human TSP-1 in mouse plasma [6]: ~1000 ng/mL | dependence of MPB incorporation on TSP-1 concentration (vWF [3]; TSP-1 0.01 to 100 μg/ml, 60 min, 37°C): the incorporation increased with increasing TSP-1 concentration | formation of new thiols in vWF (MPB incorporation) (vWF [3]; purified human vWF 2 μg/ml, 60 min, 37°C, TSP-1 0.01 to 100 μg/ml or HMEC-1–conditioned medium, MPB 100 μM): resulted in incorporation of MPB into vWF | average multimer size of plasma vWF (vWF [7]; TSP-1 added to TTP2 and TTP3 patient plasmas (not shown)): reduced the average multimer size of the plasma vWF | very large vWF multimers (vWF [7]; TTP1 patient plasma, 1 h, 37°C, 1% agarose gel): the very large multimers were lost | average multimer size of plasma vWF vs buffer vehicle (plasma vWF): significantly lower

Compound: unusually large vWF multimers: unusually large vWF multimers secreted by endothelial cells
induction of platelet aggregation vs largest plasma forms (platelet aggregation): more effective

Reference: PMC2193294 (The Journal of Experimental Medicine, 2001)
